Hits are enriched below; roughly 1.7% of the tested compounds scored in any of these assays.
SUMO1-SIM PPI: alters human SUMO1 binding to SIM partners. SUMO1 binding to a labelled peptide, TR-FRET, 1 h. inhibition, % at 20 µM. 360,000 compounds, 0.33% hits. P63165; in the data active = inhibition above about 37%
Target sequence (P63165 whole entry, looked up): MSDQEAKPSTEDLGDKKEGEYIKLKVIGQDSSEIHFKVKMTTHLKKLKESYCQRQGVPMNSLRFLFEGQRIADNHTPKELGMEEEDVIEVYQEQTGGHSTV
LMPTP block: blocks human LMPTP phosphatase; P24666; recombinant LMPTP-A, OMFP fluorogenic substrate, fluorescence intensity; inhibition, % at 20 µM; 360,000 compounds, 0.22% hits;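 active = compounds that cut the enzyme signal by at least half of the control window in the single-dose screen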
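Assay system: LMPTP-A phosphatase enzyme | Input: 0.625 nM enzyme | Also added: Fluorogenic phosphatase substrate OMFP at 400 µM final | Compound dosing: One test concentration per compound, 20 µM, with 3% DMSO overall | Schedule: 50 min enzyme reaction at room temperature, protected from light | Signal: Fluorescence intensity | Benchmarks: no-enzyme and uninhibited controls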
Scp-1 inhibitor: Scp-1 (human) phosphatase inhibition; Q9GZU7; Recombinant Scp1, phosphopeptide, malachite green phosphate absorbance; inhibition, % at 20 µM; 340,000 compounds, 0.88% hits; AID 493091;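 active = inhibition above about 50% at 20 µM, limit read from the data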
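Times: enzyme reaction 45 min at room temperature, colour 5 min, stabilisation 30 min. Material: SCP-1 catalytic fragment, aa 76-261. Medium: Acidic Tris acetate buffer with magnesium and detergent. Signal: colorimetric free-phosphate detection, absorbance 630 nm. Read-out basis: % inhibition of SCP-1 phosphate liberation. Reagent: Phosphorylated 17-residue peptide substrate.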
STEP block: blocks human striatal-enriched tyrosine phosphatase. inhibition, % at 20 µM. AID 588621. 360,000 compounds, 0.25% hits. recombinant STEP, OMFP fluorogenic substrate, fluorescence. P54829;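 active = inhibition at 20 µM, scaled per plate between control wells, above about 37%, limit read from the data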
Target sequence (P54829 whole entry, looked up): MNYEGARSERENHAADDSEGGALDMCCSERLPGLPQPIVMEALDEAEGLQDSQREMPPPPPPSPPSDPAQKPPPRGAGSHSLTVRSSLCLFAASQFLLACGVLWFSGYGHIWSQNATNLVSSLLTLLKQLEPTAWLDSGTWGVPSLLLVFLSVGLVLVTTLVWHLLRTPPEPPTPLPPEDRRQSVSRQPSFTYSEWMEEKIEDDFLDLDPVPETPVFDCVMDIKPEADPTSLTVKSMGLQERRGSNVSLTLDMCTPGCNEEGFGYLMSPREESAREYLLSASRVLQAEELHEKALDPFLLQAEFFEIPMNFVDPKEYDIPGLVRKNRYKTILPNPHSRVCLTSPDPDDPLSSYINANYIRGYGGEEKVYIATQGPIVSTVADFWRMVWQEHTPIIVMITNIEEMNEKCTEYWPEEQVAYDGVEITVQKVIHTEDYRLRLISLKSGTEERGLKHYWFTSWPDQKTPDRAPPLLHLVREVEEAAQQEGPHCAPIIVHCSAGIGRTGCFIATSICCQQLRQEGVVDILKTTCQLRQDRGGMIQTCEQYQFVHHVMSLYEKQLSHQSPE
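material = STEP tyrosine phosphatase | reagent = fluorogenic phosphatase substrate OMFP at 25 µM final | doses = single compound dose of 20 µM, 1% DMSO final | schedule = 20 min reaction, room temperature, in the dark | measured by = fluorescence, 480/540 nm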
DNMT1 inh: inhibitors of human DNMT1. inhibition (reported as % activation of signal), % at 10 µM. 360,000 compounds, 0.83% hits. AID 588458. DNMT1 molecular beacon, Hinp1I cleavage, fluorescence; in the data active = inhibition above about 50%
Hits are given with their value; 0 = inactive; - = no result given.

SMILES | SUMO1-SIM PPI | LMPTP block | Scp-1 inhibitor | STEP block | DNMT1 inh
COc1ccc([C@H]2C(C#N)=C([S-])N[C@](C)(O)[C@@H]2[n+]2ccccc2)cc1 | 0 | 49 | 0 | 0 | 0
CCOC(=O)CN1C(=O)N[C@@H](c2cccc(C(F)(F)F)c2)[C@@H](C(=O)OC)[C@H]1C | 0 | 0 | 0 | 0 | 0
CC(C)(C)c1cc(C(=O)O)n(Cc2ccc(Cl)cc2Cl)n1 | 49 | 0 | 0 | 0 | 0
COC(=O)c1ccc2c(c1)C(C)(C)C(/C=C/c1ccc(OC)c(OC)c1OC)=[N+]2C | 0 | 0 | 96 | 0 | 0
COc1ccc2nc(C)cc(N/N=C/c3ccccc3)c2c1 | 0 | 0 | 0 | 0 | 67
COc1cccc(/C=N/Nc2nn3cnnc3c3ccccc23)c1O | 0 | 0 | 0 | 0 | 0
O=C(CN1CCN(c2ccccc2F)CC1)c1ccc2cc[nH]c2c1 | 0 | 67 | 0 | 0 | 0
OCCNc1c2ccccc2nc2ccccc12 | 0 | 0 | 0 | 0 | 59
CCCn1c(SCC(=O)Nc2ccc3c(c2)OCO3)n[nH]c1=O | 35 | 0 | 0 | 0 | 0
CN(C)c1ccc(O)c2c1CC1CC3[C@@H](N(C)C)C(=O)C(C(N)=O)=C(O)[C@]3(O)C(=O)C1=C2O (stereo partly drawn) | 0 | 0 | 0 | 0 | 89.6
Clc1ccc(-c2nnc3sc(-c4ccc(Br)o4)nn23)c(Cl)c1 | 0 | 0 | 0 | 0 | 0
Cc1ccc(N(CC(=O)N/N=C/c2cccnc2)S(=O)(=O)c2ccccc2)cc1 | 0 | 0 | 0 | 0 | 0
Cc1ccc(S(=O)(=O)NCC(=O)Nc2cccnc2)cc1C | 0 | 0 | 0 | 0 | 0
C=C(C)CN1C(=O)C(C)SC1=NN=C1SCC(=O)N1C (stereo not drawn) | 0 | 0 | - | 0 | 0
CC(C(=O)Nc1ccc(C(=O)O)c(O)c1)N1C(=O)/C(=C\c2ccco2)SC1=S (stereo not drawn) | 88 | 0 | 70 | 64 | 95
COc1ccc(N2C(=O)CSC2c2ccccc2[N+](=O)[O-])cc1 (stereo not drawn) | 0 | 0 | 0 | 0 | 0
Cc1cc(C)c2c(n1)SCC(=O)N2CC(=O)Nc1cccc(Cl)c1 | 0 | 0 | 0 | 0 | 0
CCn1nc(NS(=O)(=O)c2ccc(NC(C)=O)cc2)c2cc3cc(C)ccc3nc21 | 0 | 0 | 0 | 0 | 0
COc1ccc(CNc2nc(NCc3ccc(OC)cc3)c3[nH]cnc3n2)cc1 | 0 | 78 | 0 | 0 | 0
COc1ccccc1CNc1nc(Nc2cccc(-c3cnco3)c2)c2sccc2n1 | 0 | 51 | - | 0 | 0
CCc1nc2ccc(C(=O)Nc3cccc(OCC(=O)N(C)C)c3)cn2c1N(C)C(=O)c1cccc(OC)c1 | 0 | 0 | - | 0 | 0
O=C(O)c1cc(O)c2c(c1)[C@H]([C@H]1c3cc(C(=O)O)cc(O)c3C(=O)c3c(O[C@@H]4O[C@H](CO)[C@@H](O)[C@H](O)[C@H]4O)cccc31)c1cccc(OC3O[C@H](CO)[C@@H](O)[C@H](O)[C@H]3O)c1C2=O (stereo partly drawn) | 116 | 94 | 92 | 98 | 97
CC1Cc2ccccc2N1C(=S)NC(=O)C1(C)CC1(Cl)Cl (stereo not drawn) | 0 | 0 | 50.1 | 0 | 0
CC(=O)NCCNc1nc(NCc2ccccc2)nc2ccsc12 | 0 | 0 | - | 0 | 0
CCOC(=O)C1=C(C)c2ccccc2N(C(=O)OC)C1(C)C(=O)OCC (stereo not drawn) | 0 | 0 | 98.2 | 0 | 0
SMILES | SUMO1-SIM PPI | LMPTP block | Scp-1 inhibitor | STEP block | DNMT1 inh
CN(C(=O)Cn1nc(C(=O)O)c2ccccc2c1=O)C1(C#N)CCCCC1 | 0 | 0 | 0 | 0 | 0
CCOc1ccc(S(=O)(=O)N(CC)CC(=O)NCc2cccnc2)cc1 | 0 | 0 | 0 | 0 | 0
CC(C)[C@H](NC(=O)OC(C)(C)C)c1cc(C(=O)NC2CC2)c(N)s1 | 0 | 0 | - | - | -
Cc1ccc(CN2CC(N3CCCCC3)CS2(=O)=O)cc1 (stereo not drawn) | 0 | 0 | - | 0 | 0
O=[N+]([O-])c1ccccc1N/N=C/c1cccc(O)c1O | 44.6 | 0 | 0 | 0 | 0
O=c1ccn([C@@H]2O[C@H](CNCc3cccn3-c3ccncc3)[C@@H](O)[C@H]2O)c(=O)[nH]1 | 0 | 0 | - | 0 | 0
Nc1c(N2CCCC2)cc(Cl)c2nonc12 | 0 | 0 | 0 | 0 | 78
Cc1ccc(/C=C2/Sc3ccc(C(=O)NCc4ccccn4)cc3NC2=O)cc1 | 49.6 | 0 | 0 | 0 | 0
Cc1ccc(N(Cc2ccccc2)C(=O)CSC(C)C(=O)Nc2cc(C)on2)cc1 (stereo not drawn) | 0 | 0 | - | 0 | 0
CCOc1ccc(C(=O)NCC(=O)OCC(=O)Nc2cccc(S(=O)(=O)N3CCCC3)c2)cc1 | 47.9 | 0 | 0 | 0 | 0
O=C(COc1cccc2ccccc12)N/N=C/c1ccco1 | 0 | 0 | 0 | 0 | 0
CC(C)(O)C1Cc2cc(/C=C/C(=O)O)c(O)cc2O1 (stereo not drawn) | 0 | 0 | 95 | 0 | 0
COc1ccc2oc(=Nc3ccc(C(=O)O)cc3)c(C(=O)NCc3ccco3)cc2c1 | 64.8 | 0 | 0 | 0 | 0
CC(C)(C)c1ccc(C2CC2C(=O)N/N=C\c2cc3ccccc3nc2Cl)cc1 (stereo not drawn) | 0 | 0 | 0 | 0 | 0
Cn1nc(-c2ccccc2)nc1-c1ccccc1 | 0 | 0 | 0 | 0 | 0
CCCCNC(=O)c1nc(C2CCNCC2)oc1-c1cccc(C(F)(F)F)c1 | 0 | 60 | - | - | -
Cc1cc(-c2csc(NC(=O)c3ccc(=O)[nH]c3)n2)c(C)n1Cc1ccco1 | 78 | 63 | 0 | 0 | 74
C[C@H](NC(=O)c1cc2c(cn1)[nH]c1ccccc12)C(=O)O | 0 | 0 | 0 | 90.3 | 0
COc1ccc2[nH]c3nc(SCC(=O)NNC(=O)c4ccc(OC)c(OC)c4)nnc3c2c1 | 0 | 0 | 0 | 0 | 0
O=C(/C=C/c1ccncc1)c1ccc(NC(=O)c2ccccc2F)cc1 | 0 | 57 | 0 | 0 | 0
Cn1nc(C(F)(F)F)c(C(=O)Nc2ccc(Cl)cc2)c1Cl | 41 | 0 | 0 | 0 | 0
COc1ccccc1Cc1c(-c2ccco2)nc2c(C)cc(Br)cn12 | 0 | 0 | - | 0 | 62
CCOC(=O)C1CCN(C(=O)COc2ccc(S(=O)(=O)N3CCOCC3)cc2C)CC1 | 0 | 0 | 0 | 0 | 0
CCN(CC)c1ccc(C(=C2C=CC(=[N+](CC)CC)C=C2)c2ccc(N(CC)CC)cc2)cc1 | 0 | 80.6 | 0 | 0 | 0
CCCN1CCc2c(sc(NC(=S)NC(=O)c3ccccc3)c2C#N)C1 | 0 | 59 | 0 | 0 | 0
CC1=C(SCc2ccccc2)C(=O)c2ccccc2C1=O | 0 | 0 | 0 | 0 | 76
O=C(NCCN1CCCC1)c1ccc(Cn2c(=S)[nH]c3cc4c(cc3c2=O)OCO4)cc1 | 0 | 54.3 | 0 | 0 | 0
O=C(NC1(Cc2ccccc2)CCN(CCc2cccs2)C1=O)c1ccccc1 (stereo not drawn) | 0 | 0 | 0 | 0 | 0
N#Cc1c(N)n(C2CCCCC2)c2nc3ccccc3nc12 | 0 | 0 | 0 | 0 | 0
COc1cc(C(=O)NCC(=O)OCC(=O)c2cccc3ccccc23)cc(OC)c1OC | 61.2 | 0 | 0 | 0 | 0

Compound activity: PubChem BioAssay, Sanford-Burnham Center for Chemical Genomics
